*1 amine or outer side, *2 acyl side, *3 side chain or, on linkers, in order; H or OH if unused. Where a SMILES comes first, the peptide text is derived from it. Bridges are numbered along the chain shown (N, C = ends). Triazole bridges read from a SMILES are 1,4-linked. [ ]: non-standard residue; d: D form. The star is where a group is joined. RhodamineB = CCN(CC)c1ccc2c(-c3ccccc3C(=O)*)c3ccc(=[N+](CC)CC)cc-3oc2c1; Lys(N3) = [N-]=[N+]=NCCCC[C@H](N)C(=O)O; NMeGABA = CN(CCCC(=O)[*:2])[*:1]; Pra = C#CC[C@H](N)C(=O)O
What was measured:
[1] = biological target: D570-A583 epitope of proMMP2 (Fluo-epitope) (Homo sapiens, UniProt P08253); assay: FRET binding assay; conditions: 100 nM Fluo-epitope, varying Rhod-peptide
In short: (§1)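 Fluorescein-labelled epitope held at 100 nM final and mixed with a concentration series of rhodamine-tagged cyclic peptide. Mixtures were incubated 30 min, then FRET intensity was read on a microplate reader. Each point used individually prepared triplicate samples.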

[2] = system: Fluo-C5 (C-terminal scrambled epitope); assay: FRET binding assay with partially scrambled epitope C5; conditions: 100 nM Fluo-epitope variation
In short: as §1

[3] = system: Fluo-M5 (middle segment scrambled epitope); assay: FRET binding assay with partially scrambled epitope M5; conditions: 100 nM Fluo-epitope variation
In short: as §1

[4] = system: Fluo-N5 (N-terminal scrambled epitope); assay: FRET binding assay with partially scrambled epitope N5; conditions: 100 nM Fluo-epitope variation
In short: as §1

[5] = biological target: Fluo-epitope (fluorescein-labeled D570-A583 epitope of proMMP2) (human); assay: FRET or BRET

Kd [5] [nM]	Compound	binding affinity to the epitope (FRET) [1]	binding to scrambled epitope C5 (FRET) [2]	binding to scrambled epitope M5 (FRET) [3]	binding to scrambled epitope N5 (FRET) [4]
	CCN(CC)c1ccc2c(-c3ccccc3C(=O)N(C)CCCC(=O)N[C@H]3Cc4cn(nn4)CCCC[C@@H](C(N)=O)NC(=O)[C@H](Cc4ccc(O)cc4)NC(=O)[C@@H]4CCCN4C(=O)[C@H](Cc4c[nH]cn4)NC(=O)[C@@H]4CCCN4C(=O)[C@H](Cc4c[nH]c5ccccc45)NC3=O)c3ccc(=[N+](CC)CC)cc-3oc2c1 [Rhod-cy(WPHPY)] (RhodamineB-[NMeGABA][Pra]WPHPY[Lys(N3)]-NH2; triazole 2-8; N-terminus assumed)	highest binding affinity	not able to bind	retained the binding affinity	retained the binding affinity
1	cy(WPHPY) (peptide)				

Source: PMC7437931 (Journal of medicinal chemistry, 2020)
